OX1R antag-1: human HCRTR1 antagonism; inhibition, % at 5 µM; O43613; AID 434989; 330,000 compounds, 0.43% hits; CHO/OX1R cells, Fluo-8 calcium fluorescence, orexin A;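 active means inhibition above its plate's threshold, mean inhibition of all tested compounds on the plate plus 3 SD, cut at about 37% in these data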
OX1R antag-2: antagonists of human orexin 1 receptor (OX1R). AID 485270. 330,000 compounds, 1.8% hits. inhibition, % at 6.6 µM. OX1R-expressing cells, FRET antagonist read-out. O43613; in the data active means inhibition mostly above about 38%, no sharp cut-off; inactive means mostly below about 40%
CHO parental Ca: counter-screen for OX1R antagonists: effect in parental CHO cells; parental CHO-K1, ATP-induced calcium, Fluo-8 fluorescence; inhibition, % at 5.6 µM; 330,000 compounds, 0.63% hits; AID 463079;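 active means inhibition above that plate's mean sample inhibition plus 3 SD, cut at about 26% in these data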
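Material: Parental CHO cells | Reagent: ATP | Compound dosing: Single nominal dose of 5.6 µM per compound | Detection: Intracellular calcium via Fluo-8 no-wash fluorescent dye | Read-out: % inhibition of ATP-induced calcium mobilization | Benchmarks: Low control ATP plus DMSO, high control DMSO only | Replicates: Singlicate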
TAAR1 ag: agonists of human TAAR1; 360,000 compounds, 0.99% hits; CHO RD-HGA16 TAAR1, Fluo-8 calcium fluorescence; vehicle wells 0%, saturating PEA agonist 100%; Q96RJ0; activation, % at 3 µM;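 active means activation above the mean activation of all test compounds in the run plus 3 SD, cut at about 38% in these data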
Target sequence (Q96RJ0 whole entry, looked up): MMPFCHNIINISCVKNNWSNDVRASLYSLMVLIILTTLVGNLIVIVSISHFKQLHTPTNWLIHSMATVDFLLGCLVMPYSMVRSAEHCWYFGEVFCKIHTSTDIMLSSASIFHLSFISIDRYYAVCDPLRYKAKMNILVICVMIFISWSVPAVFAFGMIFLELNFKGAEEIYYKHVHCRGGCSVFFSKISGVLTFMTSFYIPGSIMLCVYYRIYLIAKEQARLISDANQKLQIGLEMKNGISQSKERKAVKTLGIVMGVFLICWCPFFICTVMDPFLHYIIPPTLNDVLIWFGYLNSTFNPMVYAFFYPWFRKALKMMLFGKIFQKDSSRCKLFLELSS
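Test system: RD-HGA16 (CHO) cells co-expressing Gα16 and hTAAR1 | Doses: Single dose, 3 µM | Schedule: 17-24 h seeding, 75 min 37 °C dye, 30 min RT | Evaluation: % activation from peak over basal fluorescence ratio, DMSO-to-PEA scaled | Technique: Kinetic Fluo-8 calcium fluorescence | Benchmarks: Low control DMSO, high control PEA (EC100)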
GPR7 antag: blocks human GPR7 receptor signaling. P48145. GPR7-expressing cells, fluorescence antagonist assay. inhibition, % at 4.4 µM. 290,000 compounds, 1.1% hits. AID 1861; in the data active means inhibition above about 16%, passing the limit was not always enough;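 further: cells stimulated with the agonist NPW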
TAAR1 antagonist: antagonists of human TAAR1 | Q96RJ0 | CHO RD-HGA16 TAAR1, Fluo-8 calcium fluorescence, antagonist | inhibition, % at 3 µM | 360,000 compounds, 1.5% hits;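 active means inhibition above a per-plate cutoff, the mean inhibition of test compounds on that plate plus 3 SD, cut at about 49% in these data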
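Test system – hTAAR1-expressing CHO RD-HGA16 cells, Gα16-coupled · Also added – β-PEA at EC80 concentration, post-compound challenge · Compound – 3 µM, single point · Incubation – dye loading 75 min at 37 °C, then 30 min room temperature · Measured by – Fluo-8 intracellular calcium dye fluorescence, real-time kinetic reads · Benchmarks – vehicle and agonist controls · Replicates – singlicate, one well per test compound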
TAAR1 ag confirm: confirmation of human TAAR1 agonists; shares compounds with TAAR1 ag; CHO RD-HGA16 TAAR1, Fluo-8 calcium fluorescence; scaled: DMSO 0%, maximal phenethylamine 100%; activation, % at 3 µM; 2,400 compounds, 82% hits;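 active means activation above a cutoff set at the run's mean compound activation plus 3 SD, cut at about 39% in these data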
Ga16 nonsel ag: counter-screen for TAAR1 agonists: nonselective agonists in parental cells | shares compounds with TAAR1 ag | CHO-Ga16 parental, Fluo-8 calcium fluorescence; normalized to maximal ATP response, DMSO zero | activation, % at 3 µM | 2,400 compounds, 50% hits | AID 651787;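 active means activation above the run cutoff, the mean activation over all tested wells plus 3 SD, cut at about 12% in these data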
TAAR1 desens: TAAR1 response desensitization, agonist counter-screen | AID 651951 | inhibition, % at 3 µM | shares compounds with TAAR1 ag | 2,400 compounds, 46% hits | CHO RD-HGA16 hTAAR1, Fluo-8 calcium, beta-PEA response inhibition;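 active means inhibition above the run cutoff, the mean inhibition of all test compounds plus 3 SD, cut at about 49% in these data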;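 further: beta-PEA stimulus applied at its EC80; loss of beta-PEA calcium signal after compound pretreatment read as receptor desensitization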
Ga16 nonsel ant: nonselective Ga16 antagonist in TAAR1 agonist counter-screen | AID 651952 | 2,400 compounds, 39% hits | shares compounds with TAAR1 ag | inhibition, % at 3 µM | CHO-Ga16 ATP-induced calcium, Fluo-8 fluorescence;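 active means inhibition above the plate's mean compound inhibition plus 3 SD, computed per plate, cut at about 22% in these data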
Of the large screens only hits and unclear results are named; the others gave an inactive call (follow-up assays come after a bar, where shown). This is a sample that favours compounds with a hit; in the whole collection about 4.6% have one here.

O=C(Nc1ccc(Cl)cc1)C1C2CCCCC21 (configuration not stated)	CHO parental Ca 62.5, TAAR1 ag 56.8, TAAR1 antagonist 59.3 | TAAR1 ag confirm inactive | Ga16 nonsel ag inactive | TAAR1 desens inactive | Ga16 nonsel ant inactive
O=c1oc2ccccc2c(NCCc2ccccc2)c1[N+](=O)[O-]	TAAR1 ag 63.4 | TAAR1 ag confirm 70.5 | Ga16 nonsel ag inactive | TAAR1 desens inactive | Ga16 nonsel ant inactive
CCCCOC(=O)Cn1c(=O)n(CC(=O)OCCCC)c2ccccc21	none
Cc1nc(NC(=O)c2ccccc2)sc1-c1csc(NCCc2ccccc2)n1	TAAR1 ag 64 | TAAR1 ag confirm 61 | Ga16 nonsel ag 21 | TAAR1 desens 58 | Ga16 nonsel ant 34
COc1cccc(C(c2nnnn2C(C)(C)C)N2CCN(C/C=C/c3ccccc3)CC2)c1OC (configuration not stated)	none (no result: OX1R antag-1, OX1R antag-2, CHO parental Ca, GPR7 antag)
Cc1[nH]c2ccccc2c1CC(=O)Nc1ccc(Nc2cccnc2)c(-c2cc(F)cc(F)c2)c1	none (no result: OX1R antag-1, OX1R antag-2, CHO parental Ca, GPR7 antag)
O=C1CCCC(O)=C1N=Nc1cccc(S(=O)(=O)N2CCOCC2)c1	none
Cc1cccc(S(=O)(=O)NC(=O)C2(C)CCN2C(=O)C2(c3ccc(Cl)cc3)CCC2)c1 (configuration not stated)	none (no result: OX1R antag-1, OX1R antag-2, CHO parental Ca, GPR7 antag)
O=C(COc1ccccc1)NC(=S)Nc1cccc2cc(O)ccc12	TAAR1 ag 71.9 | TAAR1 ag confirm 67.2 | Ga16 nonsel ag 24.2 | TAAR1 desens 49.3 | Ga16 nonsel ant 29.2
CCCn1c(/C=C/c2ccccc2)nc2ccccc21	none
Cc1cc(F)ccc1-c1cc(C(=O)NCc2ccccc2)[nH]n1	none (no result: OX1R antag-1, OX1R antag-2, CHO parental Ca, GPR7 antag)
CC(=O)Nc1ccc(CN(C)c2c(C)nc3ccc(C(=O)N4CCN(c5ccccc5)CC4)cn23)cc1	none (no result: OX1R antag-1, OX1R antag-2, CHO parental Ca, GPR7 antag)
O=C(Nc1cccnc1)c1ccc(-c2cc(Cl)ccc2Cl)o1	TAAR1 ag 73 | TAAR1 ag confirm 40 | Ga16 nonsel ag 43 | TAAR1 desens inactive | Ga16 nonsel ant inactive
Cc1cc(C)cc(NC(=O)CSc2nnc(Cc3cccn3C)n2-c2ccc(F)cc2)c1	none
Nc1nonc1-n1nnc(C(=O)N/N=C/c2ccc3c(c2)OCO3)c1-c1ccccc1	TAAR1 ag 75 | TAAR1 ag confirm 45 | Ga16 nonsel ag 26 | TAAR1 desens inactive | Ga16 nonsel ant inactive
CSc1nc(N)nc(SCC(=O)c2ccc(C)cc2)c1C#N	OX1R antag-2 69.2, TAAR1 ag 52.2, TAAR1 antagonist 54.1 | TAAR1 ag confirm inactive | Ga16 nonsel ag inactive | TAAR1 desens inactive | Ga16 nonsel ant inactive
COC(=O)c1ccc(CNCC(O)COc2ccc(-c3ccccc3)cc2)cc1 (configuration not stated)	TAAR1 ag 55.9 | TAAR1 ag confirm inactive | Ga16 nonsel ag 21.8 | TAAR1 desens inactive | Ga16 nonsel ant 29.6
CCc1cc2c(NCCC(=O)O)nc(C)nc2s1	TAAR1 ag 48.6 | TAAR1 ag confirm 103.7 | Ga16 nonsel ag 46.6 | TAAR1 desens inactive | Ga16 nonsel ant inactive
CCOc1ccc(CCN2C(=S)N([C@@H](Cc3ccc(O)cc3)CN3CCC[C@@H]3CN3C(=S)NC[C@@H]3Cc3ccc(O)cc3)C[C@@H]2Cc2ccc(O)cc2)cc1	none (no result: OX1R antag-1, OX1R antag-2, CHO parental Ca, GPR7 antag)
CCCCN=C(C)C1=C(O)CSC1=O	none
O=NN(CCF)C(=O)NC1CCS(=O)(=O)CC1	none (no result: OX1R antag-1, OX1R antag-2, CHO parental Ca, GPR7 antag)
Cc1nn(-c2ccccc2)c(C)c1NC(=O)COC(=O)CCOc1ccccc1	none (no result: GPR7 antag)
CN(C)c1ccc(/C=C2\SC(=S)N(Nc3ncc(C(F)(F)F)cc3Cl)C2=O)cc1	OX1R antag-1 100, CHO parental Ca 76, TAAR1 ag 123, TAAR1 antagonist 87 | TAAR1 ag confirm 76 | Ga16 nonsel ag 122 | TAAR1 desens 77 | Ga16 nonsel ant 90
CCOc1ccc(N=Cc2ccc3ccccc3c2)cc1	none
O=C(c1ccc(C(F)(F)F)cc1)N1CCC(=O)N([C@H](COCc2ccc(C(F)(F)F)cc2)Cc2ccccc2)CC1	none (no result: OX1R antag-1, OX1R antag-2, CHO parental Ca, GPR7 antag)

Screening results from PubChem BioAssay.
